Results published in ChEMBL document CHEMBL3091379, “A selective mitochondrial-targeted chlorambucil with remarkable cytotoxicity in breast and pancreatic cancers” (J Med Chem, 2013).
Activity calls are given as the source filed them. No cut-off for these calls is given here.

What was measured:
[1] = Cytotoxicity against human MIAPaCa2 cells after 72 hrs by MTT assay; format: functional, cell-based; details: MIA PaCa-2, 72 h
Outline: (§1)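 Cells seeded at 4 × 10^3 per well, adhered overnight, then exposed continuously for 72 h. Media refreshed, MTT added to 0.3 mg/mL final, 4 h at 37 °C. Formazan dissolved in DMSO and read at 570 nm. IC50 taken from log concentration vs % nonviable cells; triplicate wells. Rho θ lines grown with 50 μg/mL uridine.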

[2] = Cytotoxicity against human Hs578T cells after 72 hrs by MTT assay; format: functional, cell-based; details: Hs-578T; outline: as §1
MDA-MB-435 [3] = test: Cytotoxicity against mitochondrial DNA-deficient human MDA-MB-435 rho theta-W01 cells after 72 hrs by MTT assay; format: functional, cell-based; details: MDA-MB-435, 72 h; outline: as §1
BT-474 [4] = test: Cytotoxicity against human BT474 cells after 72 hrs by MTT assay; format: functional, cell-based; details: BT-474, 72 h
[5] = Cytotoxicity against human SKBR3 cells after 72 hrs by MTT assay; format: functional, cell-based; details: SK-BR-3, 72 h; outline: as §1
MCF7 [6] = test: Cytotoxicity against human MCF7 cells after 72 hrs by MTT assay; format: functional, cell-based; details: MCF7, 72 h; outline: as §1
[7] = Cytotoxicity against human CAMA1 cells after 72 hrs by MTT assay; format: functional, cell-based; details: CAMA-1, 72 h; outline: as §1
MDA-MB-468 [8] = test: Cytotoxicity against human MDA-MB-468 cells after 72 hrs by MTT assay in presence of NAC; format: functional, cell-based; details: MDA-MB-468, 72 h
MIA PaCa-2 [9] = test: Induction of nuclear DNA damage in human MIAPaCa2 cells assessed as increase in gammaH2A.X expression at 75 uM by Western blotting analysis; format: functional, cell-based; details: TDE = time-dependent effect
MDA-MB-231 [10] = test: Cytotoxicity against mitochondrial DNA-deficient human MDA-MB-231 rho theta-W02 cells after 72 hrs by MTT assay; format: functional, cell-based; details: MDA-MB-231, 72 h; outline: as §1
[11] = Antitumor activity against human MIAPaCa2 cells xenografted in athymic nude mouse assessed as inhibition of tumor growth at 10 mg/kg, ip administered 5 times a week for 36 days; format: functional; details: MIA PaCa-2, ip, 864 h, route intraperitoneal, read-out: TGI
Outline: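 Established subcutaneous xenografts (2 × 10^6 cells in 1:1 matrigel–basal DMEM, right rear flank) in 4−6 week old mice; randomized at ~100 mm3, n = 6 per group. Dosed ip 10 mg/kg five times weekly; DMSO stock diluted in saline or sesame oil. Caliper volume V = d2 × D/2. Unpaired Student's t-test vs vehicle at day 36.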

BT-549 [12] = test: Cytotoxicity against human BT549 cells after 72 hrs by MTT assay; format: functional, cell-based; details: BT-549, 72 h; outline: as §1
MDA-MB-231 [13] = test: Cytotoxicity against wild type human MDA-MB-231 cells after 72 hrs by MTT assay; format: functional, cell-based; details: MDA-MB-231, 72 h; outline: as §1
MIA PaCa-2 [14] = test: Induction of nuclear DNA damage in human MIAPaCa2 cells assessed as increase in gammaH2A.X expression after 24 hrs by Western blotting analysis in presence of NAC relative to control; format: functional
MIA PaCa-2 [15] = test: Induction of nuclear DNA damage in human MIAPaCa2 cells assessed as increase in gammaH2A.X expression after 24 hrs by Western blotting analysis relative to control; format: functional
MDA-MB-435 [16] = test: Cytotoxicity against wild type human MDA-MB-435 cells after 72 hrs by MTT assay; format: functional, cell-based; details: MDA-MB-435, 72 h; outline: as §1
[17] = Cell cycle arrest in human MIAPaCa2 cells assessed as accumulation at G2/M phase at 20 uM after 24 to 48 hrs by flow cytometry; format: functional, cell-based; details: MIA PaCa-2
Outline: (§2)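 Cells in 6-well dishes exposed to 2 or 20 μM for 0−72 h, trypsinized, PBS-washed, fixed and permeabilized in 70% ethanol. Stained with 10 μg/mL propidium iodide plus 100 μg/mL RNase A. DNA content read by flow cytometry with 488 nm excitation and 575/26 nm bandpass.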

[18] = Cell cycle arrest in human MIAPaCa2 cells assessed as increase of […] cells at 20 uM after 24 to 72 hrs by flow cytometry; format: functional, cell-based; details: MIA PaCa-2; outline: as §2
MDA-MB-468 [19] = test: Cytotoxicity against human MDA-MB-468 cells after 72 hrs by MTT assay; format: functional, cell-based; details: MDA-MB-468, 72 h; outline: as §1
[20] = Cytotoxicity against human BxPC3 cells after 72 hrs by MTT assay; format: functional, cell-based; details: BXPC-3, 72 h; outline: as §1
MDA-MB-435 [21] = test: Cytotoxicity against mitochondrial DNA-deficient human MDA-MB-435 rho theta-W02 cells after 72 hrs by MTT assay; format: functional, cell-based; details: MDA-MB-435, 72 h; outline: as §1
MDA-MB-468 [22] = test: Induction of nuclear DNA damage in human MDA-MB-468 cells assessed as increase in gammaH2A.X expression at 20 uM by Western blotting analysis; format: functional, cell-based; details: TDE = time-dependent effect
CAMA-1 = test: Sensitivity ratio of chlorambucil IC50 to compound IC50 for human CAMA1 cells; format: functional
MIA PaCa-2 [23] = test: Induction of nuclear DNA damage in human MIAPaCa2 cells assessed as increase in gammaH2A.X expression at 2 uM by Western blotting analysis; format: functional, cell-based; details: TDE = time-dependent effect
MDA-MB-435 [24] = test: Ratio of IC50 for mitochondrial DNA-deficient human MDA-MB-435 rho theta-W01 cells to IC50 for wild type human MDA-MB-435 cells; format: functional
MDA-MB-231 [25] = test: Ratio of IC50 for mitochondrial DNA-deficient human MDA-MB-231 rho theta-W02 cells to IC50 for wild type human […]; format: functional
[26] = Cell cycle arrest in human MIAPaCa2 cells assessed as accumulation at S phase at 2 uM after 24 hrs by flow cytometry; format: functional, cell-based; details: MIA PaCa-2; outline: as §2
Hs-578T = test: Sensitivity ratio of chlorambucil IC50 to compound IC50 for human Hs 578T cells; format: functional
MDA-MB-231 [27] = test: Sensitivity ratio of chlorambucil IC50 to compound IC50 for human MDA-MB-231 cells; format: functional
BT-549 [28] = test: Sensitivity ratio of chlorambucil IC50 to compound IC50 for human BT549 cells; format: functional
MDA-MB-435 [29] = test: Ratio of IC50 for mitochondrial DNA-deficient human MDA-MB-435 rho theta-W02 cells to IC50 for wild type human MDA-MB-435 cells; format: functional
MDA-MB-435 [30] = test: Sensitivity ratio of chlorambucil IC50 to compound IC50 for wild type human MDA-MB-435 cells; format: functional
BXPC-3 = test: Sensitivity ratio of chlorambucil IC50 to compound IC50 for human BxPC3 cells; format: functional
[31] = Cell cycle arrest in human MIAPaCa2 cells assessed as increase of […] cells at 2 uM after 24 to 72 hrs by flow cytometry; format: functional, cell-based; details: MIA PaCa-2; outline: as §2
MCF7 [32] = test: Sensitivity ratio of chlorambucil IC50 to compound IC50 for human MCF7 cells; format: functional
[33] = Drug uptake in nucleus of human MIAPaCa2 cells at 10 uM after 18 hrs using […] staining by laser-scanning confocal microscopy; format: ADME, cell-based; details: mia paca-2, 18 h
Outline: (§3)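 Cells on glass coverslips, adhered overnight, exposed 18 h at 10 μM. Fixed in 3.7% formaldehyde 15 min at RT, permeabilized in ice-cold acetone 5 min at −20 °C, blocked in 1% BSA/PBS. Anti-TPP antisera and anti-complex I antibody (1:1000) overnight at 4 °C, then Cy5/Cy3 secondaries (1:200) 2 h. Imaged by scanning confocal microscopy.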

MDA-MB-468 [34] = test: Induction of nuclear DNA damage in human MDA-MB-468 cells assessed as increase in gammaH2A.X expression at 2 uM by Western blotting analysis; format: functional, cell-based; details: TDE = time-dependent effect
[35] = Cell cycle arrest in human MIAPaCa2 cells assessed as accumulation at G2/M phase at 2 uM after 24 to 48 hrs by flow cytometry; format: functional, cell-based; details: MIA PaCa-2; outline: as §2
MIA PaCa-2 [36] = test: Sensitivity ratio of chlorambucil IC50 to compound IC50 for human MIAPaCa2 cells; format: functional
MDA-MB-468 [37] = test: Induction of nuclear DNA damage in human MDA-MB-468 cells assessed as increase in gammaH2A.X expression after 5 to 24 hrs by Western blotting analysis; format: functional, cell-based
MDA-MB-468 [38] = test: Sensitivity ratio of chlorambucil IC50 to compound IC50 for human MDA-MB-468 cells; format: functional
SK-BR-3 = test: Sensitivity ratio of chlorambucil IC50 to compound IC50 for human SKBR3 cells; format: functional
BT-474 [39] = test: Sensitivity ratio of chlorambucil IC50 to compound IC50 for human BT474 cells; format: functional
[40] = Drug uptake in cytoplasm of human MIAPaCa2 cells at 10 uM after 18 hrs using […] staining by laser-scanning confocal microscopy; format: ADME, cell-based; details: mia paca-2, 18 h; outline: as §3
[41] = Drug uptake in mitochondria of human MIAPaCa2 cells at 10 uM after 18 hrs using […] staining by laser-scanning confocal microscopy; format: ADME; details: mia paca-2, 18 h; outline: as §3
MIA PaCa-2 [42] = test: Induction of nuclear DNA damage in human MIAPaCa2 cells assessed as increase in gammaH2A.X expression after 5 to 24 hrs by Western blotting analysis; format: functional, cell-based

## O=C(O)CCCc1ccc(N(CCCl)CCCl)cc1 [CHLORAMBUCIL]
[1]
  IC50: 78.3 µM
[2]
  IC50: 162 µM
MDA-MB-435 [3]
  IC50: > 200 µM
BT-474 [4]
  IC50: 238 µM
[5]
  IC50: 248 µM
MCF7 [6]
  IC50: 73.3 µM
[7]
  IC50: 192 µM
MDA-MB-468 [8]
  IC50: 67.5 µM
MIA PaCa-2 [9]
  Activity: tde
MDA-MB-231 [10]
  IC50: > 200 µM
[11]
  inhibition in vivo at 10 mg/kg: 61.5%
BT-549 [12]
  IC50: > 200 µM
MDA-MB-231 [13]
  IC50: > 200 µM
MIA PaCa-2 [14]
  fold change (FC): 2.6
MIA PaCa-2 [15]
  fold change (FC): 2.5
MDA-MB-435 [16]
  IC50: 150 µM
[17]
  Activity: Active
[18]
  Activity: Active
MDA-MB-468 [19]
  IC50: 43.8 µM
[20]
  IC50: > 100000 nM
MDA-MB-435 [21]
  IC50: > 200 µM
MDA-MB-468 [22]
  Activity: tde

## O=C(CCCc1ccc(N(CCCl)CCCl)cc1)NCCC[P+](c1ccccc1)(c1ccccc1)c1ccccc1.O=C([O-])C(F)(F)F
CAMA-1
  Ratio IC50: 79.9
[1]
  IC50: 1.6 µM
[2]
  IC50: 11.4 µM
MIA PaCa-2 [23]
  Activity: tde
MDA-MB-435 [24]
  Ratio IC50: 5
MDA-MB-231 [25]
  Ratio IC50: >2.1
MDA-MB-435 [3]
  IC50: 15 µM
BT-474 [4]
  IC50: 6.5 µM
[26]
  Activity: Active
[5]
  IC50: 5.7 µM
Hs-578T
  Ratio IC50: 14.3
MDA-MB-231 [27]
  Ratio IC50: 54.8
BT-549 [28]
  Ratio IC50: 27.4
MDA-MB-435 [29]
  Ratio IC50: 11.7
MDA-MB-435 [30]
  Ratio IC50: 50
[7]
  IC50: 2.4 µM
MDA-MB-468 [8]
  IC50: 0.6 µM
BXPC-3
  Ratio IC50: >40
[31]
  Activity: Active
MCF7 [32]
  Ratio IC50: 7.7
MDA-MB-231 [10]
  IC50: > 20 µM
[33]
  Drug uptake: Not Active
[11]
  inhibition in vivo at 10 mg/kg: 45%
BT-549 [12]
  IC50: 7.3 µM
MDA-MB-231 [13]
  IC50: 9.5 µM
MDA-MB-468 [34]
  Activity: tde
[35]
  Activity: Active
MIA PaCa-2 [14]
  fold change (FC): 1.2
MIA PaCa-2 [36]
  Ratio IC50: >40
MDA-MB-468 [37]
  Activity: Dose-dependent effect
MDA-MB-468 [38]
  Ratio IC50: 25.8
SK-BR-3
  Ratio IC50: 43.4
MIA PaCa-2 [15]
  fold change (FC): 2.9
MDA-MB-435 [16]
  IC50: 3 µM
BT-474 [39]
  Ratio IC50: 36.5
[40]
  Drug uptake: Active
[41]
  Drug uptake: Active
MDA-MB-468 [19]
  IC50: 1.7 µM
MIA PaCa-2 [42]
  Activity: Dose-dependent effect
[20]
  IC50: 2500 nM
MDA-MB-435 [21]
  IC50: 35 µM

## CCCC[P+](CCCC)(CCCC)CCCNC(=O)CCCc1ccc(N(CCCl)CCCl)cc1
MCF7 [6]
  IC50: 35 µM

## O=C(CCCc1ccc(N(CCO)CCO)cc1)NCCC[P+](c1ccccc1)(c1ccccc1)c1ccccc1
MCF7 [6]
  IC50: 80 µM

## O=C(CCCc1ccc(N(CCCl)CCCl)cc1)NCCC[P+](C1CCCCC1)(C1CCCCC1)C1CCCCC1
MCF7 [6]
  IC50: 40 µM
